Test results from PubChem BioAssay AID652000 (Sanford-Burnham Center for Chemical Genomics, 2013).
The whole screen tested about 2,400 compounds, of which fewer than 10 were called active. The list is a sample of the results. Unmarked numbers belong to inactive results.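 Rule for the calls: active = activation of at least 50%; inactive = the rest.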

Target: G-protein coupled receptor 183 (Homo sapiens) (UniProt P32249)
Experiment: EBI2 receptor activation without oxysterol – cell-based, single concentration, agonist mode, luminescence, counter-screen for EBI2 antagonist project, confirmation (AID 652000)
Settings: EBI2-expressing cells, 60 min, at 5 µM, stronger effect = higher value, 0% vehicle, 100% 7α,25-dihydroxycholesterol control
Summary of the method: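 System: beta-arrestin recruitment reporter cells, agonist mode. Amount: 1500 cells in each well. Probe or stimulus: no added oxysterol for test compounds. Compound: single concentration, 2.5 nL of 10 mM stock. Timing: 37°C overnight seeding and 60-min compound, 25°C dark 60-min detection. Signal: luminescence. Benchmarks: 7alpha,25-OHC positive control.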

Sequence of G-protein coupled receptor 183 (Homo sapiens) (P32249 whole entry, looked up): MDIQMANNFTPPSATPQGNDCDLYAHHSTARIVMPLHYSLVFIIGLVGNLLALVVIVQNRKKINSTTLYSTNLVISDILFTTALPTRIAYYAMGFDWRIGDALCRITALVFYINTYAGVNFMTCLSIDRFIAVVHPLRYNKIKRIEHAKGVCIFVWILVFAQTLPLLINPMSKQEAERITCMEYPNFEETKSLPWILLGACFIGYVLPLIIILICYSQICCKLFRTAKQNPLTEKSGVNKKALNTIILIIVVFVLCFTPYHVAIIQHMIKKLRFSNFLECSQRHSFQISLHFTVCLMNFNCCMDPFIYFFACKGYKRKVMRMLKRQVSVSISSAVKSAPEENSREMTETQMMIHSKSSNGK

SMILES	activation [%]
O=C(NCc1ccc(Cl)cc1)C1CCN(S(=O)(=O)c2cccs2)CC1	0.21
O=C(CCNS(=O)(=O)c1ccccc1)NCCSc1ccc(Br)cc1	-1.84
Cc1ccc(O/C=C2\OC(=O)c3ccccc32)cc1	-0.84
O=C(COc1ccc2ccccc2c1)N1CCN(C(=O)c2cccs2)CC1	0.16
COc1ccc(/C=C/C(=O)c2ccc(OC)cc2O)cc1	-0.61
Fc1ccc(N2CCN(Cc3cnc(Oc4ccc(Br)cc4)s3)CC2)cc1	1.8
CCOC(=O)N1CCN(C(=O)COc2ccc(Cl)cc2C)CC1	0.57
CN(Cc1ccc(F)cc1)C(=O)COc1ccc2ccccc2c1	0.62
Cc1ccc(S(=O)(=O)N2CCN(C(=O)CSc3cc(C)ccc3C)CC2)c(C)c1	1.03
Cc1ccc2oc(=O)c3cnn(CC(=O)N(Cc4ccco4)C4CCCCC4)c3c2c1	-0.75
Cc1cc(C)cc(Oc2nc3c(C)cccn3c(=O)c2/C=C(\C#N)C(=O)NC2CCS(=O)(=O)C2)c1 (stereo unspecified)	-1.11
Cc1cc(Cl)c2oc(C(=O)N3CCC(O)(c4ccccc4)CC3)c(C)c2c1	-0.43
COc1ccc(CNC(=O)CN(c2ccc(OC)c(Cl)c2)S(=O)(=O)c2ccc(C)cc2)cc1	-1.61
Cc1ccc(N2CC(C(=O)Nc3ccc(S(=O)(=O)N4CCCC4)cc3)CC2=O)cc1C (stereo unspecified)	1.21
O=C(C(c1ccccc1)c1ccccc1)N1CCN(CC(O)COc2ccccc2)CC1 (stereo unspecified)	-0.02
O=C(CC(c1ccccc1)c1ccccc1)NCC(O)c1ccc([N+](=O)[O-])cc1 (stereo unspecified)	-0.61
Cc1ccc(S(=O)(=O)N2CCN(CC(=O)N/N=C/c3ccc(Br)s3)CC2)cc1	0.71
N#CC(=C1CCCC1)c1nc(-c2ccc(Cl)cc2)cs1	-0.93
Cc1cc(OCC(=O)N2CCN(c3ncccn3)CC2)ccc1Cl	1.39

SMILES	activation [%]
O=C(/C=C/c1ccc(Cl)cc1)N1CCN(c2ccccc2[N+](=O)[O-])CC1	1.03
O=C(Nc1ncc2c(n1)CC(c1ccco1)CC2=O)c1ccc(Cl)cc1 (stereo unspecified)	1.34
CCOc1ccc(CCN2C(=S)N([C@@H](CC(C)C)CN3CCC[C@@H]3CN3C(=S)NC[C@@H]3Cc3ccc(O)cc3)C[C@@H]2Cc2ccc(O)cc2)cc1	-0.93
COc1ccc(OCC(=O)N2CCN(C(=O)COc3ccccc3)CC2)cc1	-0.25
O=C(NNC(=O)c1ccc2ccccc2c1)c1ccc(Cl)cc1	0.21
COc1cccc(-c2cc(C(=O)N3CCN(c4ccccc4OC)CC3)no2)c1	-0.66
COc1ccc(-c2cc(C3CCN(c4ncccc4[N+](=O)[O-])CC3)[nH]n2)cc1	-0.52
FC(F)(F)Oc1ccccc1C(c1nnnn1C1CCCCC1)N1CCN(C/C=C/c2ccccc2)CC1 (stereo unspecified)	2.25
Cc1ccc(OCC(=O)N2CCN(C(=O)c3cccnc3)CC2)cc1	0.16
CC1CCc2sc3nc(N4CCN(CCO)CC4)n4ncnc4c3c2C1 (stereo unspecified)	1.12
Cc1nc2ccc(C(=O)N3CCN(c4ccccc4)CC3)cc2s1	-1.39
Cc1cs/c(=N\N=C\c2ccc(O)cc2)n1Cc1ccco1	-0.2
CCOc1ccc(CN(Cc2ccco2)S(=O)(=O)c2ccc(-n3cnnn3)c(OC)c2)cc1	0.3
Fc1ccccc1/C=N/Nc1cc(N2CCCCC2)ncn1	-1.29
CC(C)Cn1c(N2CCN(C(=O)/C=C/c3ccccc3)CC2)nc2ccccc21	-1.2
COc1cccc(NC(=O)Cn2c3ccccc3c3nc4n(c(=O)c32)CCS4)c1	-1.89
Cc1ccc(OCCNC(=O)CCNS(=O)(=O)c2ccc(Br)cc2)cc1	-0.93
CCN(CC(=O)NCc1cccs1)C(=O)/C=C/c1ccc(C)cc1	0.57
Cc1cccc(N2CCN(C(=O)c3cc4c(=O)[nH]c5ccccc5c4n3C)CC2)c1C	2.57

SMILES	activation [%]
O=C(COc1ccc2c(c1)CCC2)N1CCN(c2ccc(F)cc2)CC1	-1.43
O=C(COc1ccc(Cl)cc1)N1CCN(c2cccc(C(F)(F)F)c2)CC1	1.62
Cc1nc(-c2ccccc2)sc1C(=O)/C=C/c1ccccc1	1.39
N#Cc1ccc(C(c2nnnn2CCc2ccccc2)N2CCCCCC2)cc1 (stereo unspecified)	0.07
COc1ccccc1N1CCN(C(=O)c2cc(=O)c3cc(C)ccc3o2)CC1	0.39
O=C(c1cc2cc(F)ccc2[nH]1)N1CCN(c2ccc(F)cc2)CC1	1.94
COc1ccc(NC(=O)N2CCC(Cc3ccccc3)CC2)cc1	-0.34
Cc1ccc(-c2nn(-c3ccccc3)cc2/C=C/C(=O)Nc2cccc(S(N)(=O)=O)c2)cc1	1.07
Cc1cccc(NC(=O)CN2CCN(C(=O)C3CCN(C(=O)/C=C/c4ccccc4)CC3)CC2)c1C	-0.88
Cc1ccc2oc(=O)c3cnn(CC(=O)N4CCCCCC4)c3c2c1	-0.61
CC(=O)c1nn(-c2ccc(C)cc2)cc1C(=O)c1cccc(Br)c1	1.07
COc1ccc([C@H]2CC(=O)C=C(c3ccc(C)cc3)C2)cc1	1.12
CCOc1ccc(C(C)=O)cc1COC(=O)c1cnc(Cl)c(Cl)c1	-0.57
O=C(c1cc2ccccc2s1)N1CCN(c2ccccn2)CC1	-1.48
CCC1Nc2ncnc(N3CCN(c4ccccc4)CC3)c2N(Cc2ccc(Cl)cc2)C1=O (stereo unspecified)	-4.52
CC1(Cc2ccccc2C#N)C(=O)Nc2ccc(-c3ccc4[nH]ccc4c3)cc21 (stereo unspecified)	-0.66
O=C(c1cc2ccccc2o1)N1CCN(S(=O)(=O)c2ccc(Cl)s2)CC1	0.16
COc1ccc(Nc2cc(Sc3ccc(OC)cc3)ncn2)cc1	-0.07
